ADAM17 inh – ADAM17 inhibition, QFRET primary screen; recombinant ADAM17, EDANS/DABCYL FRET peptide cleavage; P78536; 370,000 tested, 0.83% active; inhibition, % at 6.95 µM; AID 720648;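 active means inhibition above the mean of compounds lying between control limits plus 3 SD, set per campaign, cut at about 8.5% in these data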;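 further: 0% = DMSO-only wells as the low control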
ADAM10 inh – inhibitors of human ADAM10; O14672; recombinant ADAM10, EDANS/DABCYL FRET peptide cleavage, 3 h; inhibition, % at 7 µM; 370,000 tested, 0.62% active;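 active means inhibition above a per-campaign cutoff equal to the mean of compounds falling between control-based bounds plus 3 SD, cut at about 20% in these data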;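 further: 0% = DMSO wells while the 100% control is not disclosed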
FAS TE block – inhibitors of human fatty acid synthase thioesterase domain | recombinant FAS-TE, OMFH fluorogenic substrate, fluorescence endpoint | P49327 | inhibition, % at 15 µM | 360,000 tested, 0.67% active | AID 602261;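 active means compounds whose normalised, plate-corrected inhibition of enzyme fluorescence in the single-dose primary screen is 50% or more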;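 further: 0% = DMSO with enzyme and 100% = substrate without enzyme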
SENP1 inh – SENP1 (human) catalytic domain inhibition | inhibition, % at 10 µM | 360,000 tested, 0.21% active | recombinant SENP1 catalytic domain, CyPet-SUMO1-YPet FRET cleavage | AID 624204;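 active means inhibition at least 30% at 10 µM, raw YFP signal under a set limit, fluorescence ratio 0.5 to 1.5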;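 further: 0% = enzyme with DMSO and 100% = no enzyme wells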
Target sequence (Q9P0U3 419-644 limits assumed): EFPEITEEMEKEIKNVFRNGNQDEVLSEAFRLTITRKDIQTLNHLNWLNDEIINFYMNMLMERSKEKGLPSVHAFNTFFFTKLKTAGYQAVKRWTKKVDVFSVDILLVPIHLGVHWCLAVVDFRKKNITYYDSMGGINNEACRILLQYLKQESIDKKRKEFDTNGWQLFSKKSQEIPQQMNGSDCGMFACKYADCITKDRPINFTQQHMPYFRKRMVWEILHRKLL
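Material – human SENP1 catalytic domain · Input – SENP1 enzyme, 20 pM final · Compound dosing – single concentration of 10 µM compound, 0.5% DMSO final · Timing – enzyme reaction for 50 min at room temperature, dark · Measured by – FRET fluorescence in CFP and YFP emission channels · Control set – no-enzyme wells low, DMSO-plus-enzyme wells high control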
ADAM10 counter – ADAM10 inhibition, counter-screen for ADAM17 exosite hits; shares compounds with ADAM17 inh; recombinant ADAM10, EDANS/DABCYL FRET peptide cleavage, 3 h; inhibition, % at 6.95 µM; 2,900 tested, 47% active; AID 743256;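 active means mean inhibition over the triplicate runs exceeds the activity threshold set in the earlier primary screen, cut at about 20% in these data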;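 further: 0% = DMSO wells and 100% = marimastat wells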
ADAM17 confirm – confirmation of inhibitors of human ADAM17; 2,900 tested, 65% active; shares compounds with ADAM17 inh; inhibition, % at 6.95 µM; recombinant ADAM17, EDANS/DABCYL QFRET peptide cleavage;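 active means mean inhibition across replicates above the hit cutoff set in the primary screen, cut at about 8.5% in these data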;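 further: 0% = DMSO wells and 100% = marimastat wells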
The depositor's hits bear a star; · = no result given. An excerpt weighted towards active compounds, which were near 1.9% of everything screened.

SMILES	ADAM17 inh	ADAM10 inh	FAS TE block	SENP1 inh	ADAM10 counter	ADAM17 confirm
C[C@H](NC(=O)c1nc[nH]c1C(=O)N1CCc2ccccc2C1)C(=O)OC(C)(C)C	-1	0	-4	-5	·	·
COc1ccc(S[C@]2(C(=O)N3CCOCC3)CC(=O)N(c3ccsc3)[C@@H]2c2ccc(OC)cc2)cc1	2	8	·	·	·	·
Cn1cccc1/C=C1\SC(=S)N(NC(=O)c2ccc(F)cc2)C1=O	13*	15	-2	-85	8	4
COc1c(C(CC(C)C)OC(C)=O)ccc2c1C(=O)OCc1cc(C)cc(O)c1O2 (configuration not stated)	12*	19	20	-1	27*	16*
CN(C)c1ccc(C=c2c3ccccc3n3c2c2ccccc2[n+]3C)cc1	-18	-53	3	-124	·	·
CC(C)N1Cc2nnn(Cc3ccccc3)c2-c2cc(N3CCCC3)ccc2S1(=O)=O	-7	-37	·	·	·	·
COC(=O)[C@]12C[C@H](CC(=O)NCc3cccs3)C(=O)N(Cc3ccc(Cl)cc3Cl)C1=C[C@H](C(C)C)O[C@@H]2C1CC1	5	15	·	·	·	·
CN(C)c1ccc(-c2csc(C(C)(O)c3ccc(F)c(F)c3)n2)cc1 (configuration not stated)	13*	6	21	1	11	5
COc1ccc(-c2n[nH]c(C)c2-c2ccc(Cl)cc2)c(O)c1OC	11*	10	4	-1	22*	8
Cc1cccc2cc(CN(Cc3cccs3)Cc3nnnn3Cc3ccccc3)c(=O)[nH]c12	11*	7	26	1	-9	3
O=C(c1sccc1Cl)N1CCC(n2nnc3ncccc32)CC1	-1	-1	·	·	·	·
COc1ccccc1NS(=O)(=O)c1cccc(C(=O)OCC(=O)NC2CC2)c1	-3	-5	-7	0	·	·
O=C(CN1CCN(c2ccc(O)cc2)CC1)Nc1cc(S(=O)(=O)N2CCCCC2)ccc1Cl	10*	17	-17	3	17	11*
C[C@@H]1CCN(C2CC2)S(=O)(=O)c2c(cccc2N2CC[C@@H](N(C)C)C2)O1	-3	-4	·	·	·	·
C/C=C/c1ccccc1OCCCN1CCC(C(O)(c2ccccc2)c2ccccc2)CC1	13*	10	·	·	14	9.2*
CN1CC(c2ccccc2Cl)C2(COc3ccccc3C2=O)C12C(=O)Nc1ccccc12 (configuration not stated)	8.9*	19	35	0	44*	25*
N=C(N)SCc1ccccc1Cl	9.4*	-4	-14	1	8	4
C[C@@]12C(=O)Nc3ccccc3C(=O)N1[C@H]1c3cc(Cl)ccc3OC[C@@H]1[C@@H]2c1ccccc1	3	18	47	3	·	·
O=C(C1=C[C@@H](c2ccc(Br)cc2)C[C@@H](OCCCCO)O1)N1CCN(Cc2ccccc2)CC1	8.8*	8	-3	-6	14	7
NC(=O)CNCCC(c1ccccc1)c1ccccc1	9.8*	11	-5	1	-2	0
Cc1cc(C)cc(NC(=O)c2cccn2-c2ncc(C(F)(F)F)cc2Cl)c1	17*	19	23	-1	9	5
COc1ccc(CN2CN3Cc4ccc(C)cc4C3CS2(=O)=O)cc1 (configuration not stated)	1	3	·	·	·	·
O=C(CSc1ccc([N+](=O)[O-])cn1)Nc1ccccc1N1CCOCC1	0	-3	22	0	·	·
O=C(CN1C(=O)c2ccccc2S1(=O)=O)Nc1cc(S(=O)(=O)N2CCCCC2)ccc1Cl	10*	1	17	0	17	13*

Source: PubChem (several laboratories)
